Measurements: the EternaBench riboswitch data

System: MS2 coat protein
Assay: apparent Kd, MS2 coat protein; higher = weaker binding; RNA-MaP array; FMN 200 µM where present
Outline: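 Designs on Illumina sequencing-chip clusters, transcribed by stalled E. coli RNA polymerase, were exposed to SNAP-549-labelled MS2 coat protein in doubling steps from 0.7 or 1.5 nM up to 3 µM, without and then with constant ligand. The buffer held 100 mM Tris-HCl pH 7.5, 80 mM KCl, 4 mM MgCl2, BSA, DTT, yeast tRNA and Tween-20. Apparent Kd values are medians of filtered per-cluster binding-curve fits to green signal normalised to red-channel RNA signal and control-cluster median Fmax.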

[1] = designed as: OFF switch for flavin mononucleotide, no ligand
[2] = ligand present: flavin mononucleotide, designed as: OFF switch for flavin mononucleotide
[3] = designed as: ON switch for flavin mononucleotide, no ligand
[4] = ligand present: flavin mononucleotide, designed as: ON switch for flavin mononucleotide

Sequence	apparent Kd [1]	apparent Kd [2]	apparent Kd [3]	apparent Kd [4]
GCGUCGAGUGUGAGGAUAUGCUGGUCCUUGGAUCAGCAGAAGGCACAUGAGGAUCACCCAUGUGAAAACGAUGC	22.7 nM	140 nM	–	–
AAACUAGUAGAGGAUAUUCCAGGCAGUGUUUGAGAAGAAGGCUACACAUGAGGAUCACCCAUGUGGCCUGGUGG	13.6 nM	17.1 nM	–	–
GCACGAGACUAAGGAUAUGGUGUACCUACAUGUAACAUGAGGAUCACCCAUGUGGUAAGUAUGAUUCAGAAGGUAGAGACGUGC	–	–	33.2 nM	20 nM
GGCCCGUCUGUUAGGAUAUUGUCGAACUUUAGCGGCGAGAAGGAACAUGAGGAUCACCCAUGUCCCAACUGGGA	25.5 nM	196 nM	–	–
CCGGAAAGGAAGGAUAUGCUAGACGAGAGUCUAGCAGAAGGUCCUACAUGAGGAUCACCCAUGUGGCCUCCCGG	139 nM	627 nM	–	–
AAUUAUUUAUGAGGAUAUUGUGGUGAAACACCACAAGAAGGCAUGAUACACAUGAGGAUCACCCAUGUGAGCCUGAUGCUUAUG	16.7 nM	20.1 nM	–	–
UAAAUUAUACAAGGAUAUCUAUCGUAGUUUAGACUUACAUGAGGAUCACCCAUGUUAAUAUGUUUAGAGAAGGUGUAUUUUCAG	–	–	43.3 nM	22.5 nM
UAUAUAUAGUAAGGAUAUGUAAUUAUUUUAUAAACAGAAGGUACUGACAUGAGGAUCACCCAUGUUUUAGUGUGGGCAUGUAGA	87.7 nM	139 nM	–	–
AGGUGCACAGGAUAUACAUGAGGAUCACCCAUGUGCCAACUGUGCGCUGGUCCUUUAUGUAGAAGGGUGCGUCC	22.1 nM	15.8 nM	–	–
GCUCUAUGCUAGAAGGCGUGAAACAUGAGGAUCACCCAUGUCAAAGACGUGAGGAUAUAGCAUAGAGCAAAAGUGCGAAAGCAC	–	–	5.49 nM	5.29 nM
GCAGCACUCAUUAACAUGAGGAUCACCCAUGUCAAAAGACAUGAGGAUAUGCAUCUGAAGAAGAUGCAGAAGGCAUUGUGCUGC	–	–	555 nM	25.6 nM
GGGUACAUCGGAGGAUAUCAUGUAAAUACAUGAGGAUCACCCAUGUCGAUGGAGAUAUCGGAGAUUGAGAAGGCCGAUGUACCG	–	–	102 nM	9.9 nM
AUGCUUUUUGUAGGAUAUACAUACGGUACGUAUGUAGAAGGACAUGAGGAUCACCCAUGUAAAUUAUUAUUAAAUAUCAUACUU	12.7 nM	12.2 nM	–	–
AGCAUGUGAGGAUAUGUGACCCUCAUCCGAAGGACGAGGGAAUAGAAGGCACAUGAGGAUCACCCAUGUGAUGA	46.2 nM	188 nM	–	–
UACUUACGAGGAUAUCGAUUGUGGUACAUGAGGAUCACCCAUGUAUGUGAUAUUGUAUUUCGAGAAGGCGUUCAGU	25.8 nM	21.7 nM	–	–
CGCAUGCGUAGUAUUAGUUGCUGACAGGAUAUGACAUGAGGAUCACCCAUGUGAAUUAAGAAGAGUCAGAAGGGUCACGUUGCG	11.6 nM	10.6 nM	–	–
GCACGAGACUAAGGAUAUGGAGUGUCAACAUAAAACAUGAGGAUCACCCAUGUAAAGAGUACGAUUCAGAAGGUAGAGACGUGC	–	–	41 nM	23.6 nM
CAAACAAGUGCGAGCUGACACAUGAGGAUCACCCAUGUAACACAGGAUAUCUGUCAAGGCGUGAAAGAGAAGGGUGGUCGGAAA	–	–	226 nM	375 nM
CUGAUGUUAGGAUAUCAGGCACCCGCCACUGGCAGGGCGCAUGAGAAGGGACAUGAGGAUCACCCAUGUAGUAA	25.2 nM	60.1 nM	–	–
AGACUUGCAGGAUAUACAUGAGGAUCACCCAUGUAUGUAAACUUAUGCGGUGUGACCUGUAGAAGGGUAGGCGU	21.1 nM	24.2 nM	–	–
CUUCGACAUGAGGAUCACCCAUGUCAGGAUAUUGUUUAUCUGGUUUUUUACAGAUAUGCAAGAAGGGAUGUGUU	28.5 nM	23.1 nM	–	–

Sequence	apparent Kd [1]	apparent Kd [2]	apparent Kd [3]	apparent Kd [4]
GCUGUCGCAUGAGGAUAUGGUCAGCUUUGCUGACCAGAAGGCAUGUCAAUAGACAUGAGGAUCACCCAUGUAGUAAGGGCGGCU	–	–	466 nM	48.8 nM
CAAUUGGCACAGAAGGGUGACAUGAGGAUCACCCAUGUAGCGUGGCACUCAGGAGGAACCACGCCACAGGAUAUGUGCGGGCAC	–	–	65 nM	76.6 nM
UAUCAUUACACGAAGGAUAUCGAUAAUUGAACAUGAGGAUCACCCAUGUGAUAUAUUUUACAGUUCGAGAAGGUCGAGGGUGAAG	–	–	35.6 nM	18 nM
UGGCUGAGUCGAGGAUAUGAUCUUCAUAUAAUAACAUGAGGAUCACCCAUGUAUAAUUACAUGGAUCAGAAGGCGACUCAGCCA	–	–	–	38.1 nM
CAGGUAGACUGAGGAUAUACAGACCUAGUCUAUCUAGGUCAAGUCCUUACAUGAGGAUCACCCAUGUAGAAGGCAGUCUGCCUG	19.5 nM	52.7 nM	–	–
GUGGCUGUUAGGCUUGCGUCGGCGACAGAAGGCCAACAUGAGGAUCACCCAUGUACAAAGACCAUGGAGGAUAUGUUGCCAAUG	–	–	58.2 nM	7.54 nM
CUCGUCUGGAAACGGAGCGGCCAACAUGAGGAUCACCCAUGUGAGGAUAUGCCUACUAAAAGUAGGCAGAAGGCGCAAUUGGCA	20.3 nM	36 nM	–	–
UUGCCACAUGAGGAUCACCCAUGUGAGGAUAUGGCCUGUUUGGCGUGAGCUGGUUCUGUCAGAAGGCGCGUGGG	45.9 nM	51.3 nM	–	–
UUAUCUCAUGAGAAGGACAUGAGGAUCACCCAUGUAGGAUAUCAUGGGUCAGUGGAAUUGAAUCUUCGGAUUCAAUUACUCUAC	–	–	60.6 nM	11.5 nM
UUUGUUUUGCAAGGAUAUGUUUAAUUUUAGUUUCCUUACACAUGAGGAUCACCCAUGUUAUACUUACAGAAGGUGCGUAAUUUG	149 nM	136 nM	–	–
UCGGCGCGAGGAUAUGCGGUUUGUGCUUUGGGCCCUGGCGUACAUGAGGAUCACCCAUGUAGAAGGCGCGUUGC	19.4 nM	20 nM	–	–
AGGUAACAUGAGGAUCACCCAUGUCAGGAUAUCAGUAAGAUGAGUAUAGAAUAGAGUAUGAGAAGGGACUAUAU	36.5 nM	28.6 nM	–	–
ACAGAGGCUGACAUGAGGAUCACCCAUGUUAGAUUGUUAUGUCAGGAUAUUAUCUGGCAACCAGAUGAGAAGGGACCCUCUGUG	–	–	22.6 nM	7.54 nM
GCUCGAUGCGCUGAGAACAUGAGGAUCACCCAUGUAAAUGGUCAGGAUAUUUACGUGCUUUAUGUAGAGAAGGGACCAUCGAGC	–	–	110 nM	27.3 nM
AUCAGCUCGACAGGAUAUACGUCACUGCGUCAGCAGUGUGGUAAGAUCACAUGAGGAUCACCCAUGUAGAAGGGACGAGCUGAU	12.1 nM	56.2 nM	–	–
GAAGCACAUGAGGAUCACCCAUGUGAGGAUAUCCGUCUGGUCCGGCCGGACCAGUACCGGAGAAGGCGCGUAAA	59.1 nM	42 nM	–	–
AGACCCAUGACAUGACAUGACAUGAGGAUCACCCAUGUUUACAAGGAUAUGUUGAUGAAACAUCAACAGAAGGUGUAAUGGGCU	20.9 nM	73.1 nM	–	–
UGUAAUGCUAUUGCAGAGGUUUAGAAGGAUAUACAUCGACAUGACCGUACAUGAGGAUCACCCAUGUAGAAGGUCUAACUUCGU	5.61 nM	5.55 nM	–	–
AGAGUGUGAGGAUAUAUGGUGAAGAUGAAGGGAUAGAAGGAGUAGAAGGUACAUGAGGAUCACCCAUGUUAGGA	25.2 nM	25.7 nM	–	–
CAGUACUGAGGAUAUACAUGAGGAUCACCCAUGUGUUCCAGCUAGGAAUCUAGCAAAAGUAGAAGGCAGUACUG	25.9 nM	449 nM	–	–
UUGGACGUCGUAGGAUAUGUAGGAUAUUCCUACAUGAGGAUCACCCAUGUUGACAGGGAAGAAGGACAGAAGGACGAUGUCCAU	–	–	17 nM	4.01 nM
